Source: ChEMBL document CHEMBL3232847, “Discovery of 6-phenylpyrimido[4,5-b][1,4]oxazines as potent and selective acyl CoA:diacylglycerol acyltransferase 1 (DGAT1) inhibitors with in vivo efficacy in rodents” (J Med Chem, 2014)
Active and inactive are the calls of the source. The calls are words filed in the database; no cut-off is given here.

Key:
[1] = Half life in Sprague-Dawley rat at 0.7 mg/kg, iv; assay type: ADME, organism-based; parameters: dose 0.7 mg/kg, route intravenous; details: in vivo
[2] = Half life in beagle dog at 0.2 mg/kg, iv; assay type: ADME, organism-based, Canis lupus familiaris; parameters: dose 0.2 mg/kg, route intravenous; details: in vivo
Cynomolgus monkey = test: Toxicity in cynomolgus monkey assessed as elevation of change in clinical parameters at 10 to 30 mg/kg/day, po qd by 21-day multiple-dose toxicity study relative to control; assay type: organism-based, Macaca fascicularis; parameters: route oral; details: in vivo
Method in brief: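 Cynomolgus monkeys were dosed po once daily at 10 and 30 mg/kg for 21 days. ALT and AST levels, QTc intervals, and clinical and histopathological findings were assessed, and plasma AUC was recorded for each dose.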

[3] = Oral bioavailability in cynomolgus monkey at 5 mg/kg; assay type: ADME, organism-based, Macaca fascicularis; details: in vivo
[4] = Clearance in beagle dog at 0.2 mg/kg, iv; assay type: ADME, organism-based, Canis lupus familiaris; parameters: dose 0.2 mg/kg, route intravenous; details: in vivo
[5] = target: T1, Sterol O-acyltransferase 1 (Homo sapiens, UniProt P35610); test: Inhibition of human full-length flag-tagged ACAT1 expressed in baculovirus infected insect cells using [14C]palmitoyl CoA as substrate after 10 mins by scintillation counting
T1 sequence (P35610 whole entry): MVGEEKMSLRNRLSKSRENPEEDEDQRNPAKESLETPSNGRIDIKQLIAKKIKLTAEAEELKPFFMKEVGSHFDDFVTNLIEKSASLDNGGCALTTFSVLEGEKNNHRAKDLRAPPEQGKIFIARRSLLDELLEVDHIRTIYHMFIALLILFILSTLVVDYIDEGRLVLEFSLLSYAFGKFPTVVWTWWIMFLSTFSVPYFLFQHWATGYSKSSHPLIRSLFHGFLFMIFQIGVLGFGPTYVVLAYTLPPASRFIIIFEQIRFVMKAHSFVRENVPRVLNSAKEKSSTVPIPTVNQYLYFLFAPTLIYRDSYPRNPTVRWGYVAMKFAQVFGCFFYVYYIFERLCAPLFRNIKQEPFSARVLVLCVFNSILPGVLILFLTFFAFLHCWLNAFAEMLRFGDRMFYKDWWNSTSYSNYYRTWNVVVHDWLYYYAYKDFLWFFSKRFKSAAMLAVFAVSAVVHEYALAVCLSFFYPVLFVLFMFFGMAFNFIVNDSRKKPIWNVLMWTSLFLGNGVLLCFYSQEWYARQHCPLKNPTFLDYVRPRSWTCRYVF

[6] = target: T2, Diacylglycerol O-acyltransferase 2 (Homo sapiens) (UniProt Q96PD7); test: Inhibition of human liver flag-tagged DGAT2 expressed in baculovirus infected insect cells up to 10 uM after 2 hrs by SPA
T2 sequence (whole entry): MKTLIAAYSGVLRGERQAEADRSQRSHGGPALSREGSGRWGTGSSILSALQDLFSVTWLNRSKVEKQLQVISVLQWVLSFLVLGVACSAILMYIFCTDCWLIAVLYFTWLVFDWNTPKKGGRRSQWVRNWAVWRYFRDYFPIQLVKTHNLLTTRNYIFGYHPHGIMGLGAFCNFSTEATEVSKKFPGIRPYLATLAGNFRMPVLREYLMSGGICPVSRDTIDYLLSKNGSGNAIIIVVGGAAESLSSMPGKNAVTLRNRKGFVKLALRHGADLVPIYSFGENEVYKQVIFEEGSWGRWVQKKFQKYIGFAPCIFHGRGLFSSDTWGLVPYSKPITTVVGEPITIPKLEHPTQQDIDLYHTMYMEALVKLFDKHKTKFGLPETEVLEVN

[7] = Half life in beagle dog at 0.5 mg/kg, iv; assay type: ADME, organism-based, Canis lupus familiaris; parameters: dose 0.5 mg/kg, route intravenous; details: in vivo
[8] = Clearance in beagle dog at 0.5 mg/kg, iv; assay type: ADME, organism-based, Canis lupus familiaris; parameters: dose 0.5 mg/kg, route intravenous; details: in vivo
[9] = AUC in cynomolgus monkey at 100 mg/kg, po administered as single dose relative to control; assay type: ADME, organism-based, Macaca fascicularis; parameters: dose 100 mg/kg, route oral; details: plasma
Method in brief: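 Cynomolgus monkeys received a single oral dose of 100 mg/kg. Plasma AUC was recorded alongside plasma liver enzymes ALT and AST.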

[10] = AUC in beagle dog at 5 mg/kg, po; assay type: ADME, organism-based, Canis lupus familiaris; parameters: dose 5 mg/kg, route oral; details: plasma
[11] = AUC in CD1 mouse at 2 mg/kg, po; assay type: ADME, organism-based; parameters: dose 2 mg/kg, route oral; details: plasma
[12] = Volume of distribution at steady state in rhesus monkey at 0.2 mg/kg, iv; assay type: ADME, organism-based, Macaca mulatta; parameters: dose 0.2 mg/kg, route intravenous; details: in vivo, read-out: Vdss
Rattus norvegicus = test: Reduction in plasma triglyceride level in po dosed Sprague-Dawley rat compound treated 30 mins prior to olive oil administration measured 3 hrs post olive oil administration relative to vehicle-treated control; assay type: functional, organism-based
Method in brief: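 Animals received vehicle or compound by oral gavage, then olive oil (5 mL/kg) by oral gavage 30 min later. Plasma triglycerides were measured before dosing and 3 h after the oil. The read-out was the change in TG from pre-dose, compared with vehicle-treated animals.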

Compound	half-life [1] [min]	half-life [2] [min]	Activity (Cynomolgus monkey)	bioavailability [3] [%]	clearance [4] [mL/min/kg]	IC50 [5] [µM]	inhibition [6]	half-life [7] [min]	clearance [8] [mL/min/kg]	AUC [9] [µM·h]	AUC [10] [ng·h/mL]	AUC [11] [ng·h/mL]	Vd [12] [L/kg]	Activity (Rattus norvegicus)
CC1(C)Oc2nc(C(F)(F)F)nc(N)c2N=C1c1ccc2c(c1)CC[C@]21CC[C@@H](CC(=O)O)CC1	222	66	Non-toxic	99	2.33	> 10	–	–	–	–	–	–	–	–
CC1(C)Oc2ncnc(N)c2N=C1c1ccc([C@H]2CC[C@H](CC(=O)O)CC2)cc1	–	–	–	–	–	–	inactive	144	11	1420	4720	6690	0.46	Dose-dependent effect
